# A selection: hits, their analogues and other compounds. The true share with any hit is near 4.3%.
# STAT3 blocker: IL-6 driven STAT3 reporter inhibitors, primary screen, U3A cells, luciferase, luminescence, MLSCN library; IL-6 STAT3-luciferase reporter; host cell line lacks STAT1; 0.89% of 190,000 active; inhibition, % at 5.5 µM;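 active = inhibition above the mean inhibition across all screened compounds plus 3 SD, cut at about 44% in these data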
# STAT1 blocker: STAT1 signaling inhibitors, primary screen, cell-based, HTS, luciferase reporter. inhibition, % at 5.5 µM. AID 920, 2007. 0.35% of 200,000 active. NIH 3T3 STAT1-luciferase reporter, IFN-gamma, luminescence;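 active = inhibition above a set limit, the mean inhibition across all tested compounds plus 3 SD, cut at about 34% in these data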
# STAT1 act: STAT1 signaling activators, primary screen, cell-based, HTS, luciferase reporter; NIH 3T3 STAT1-luciferase reporter, IFN-gamma, luminescence; 100% = IFN-gamma alone, no compound; activation (% of control), % at 5.5 µM; 2.6% of 200,000 active;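 active = activation above the screen-wide mean activation plus 3 SD, cut at about 130% in these data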
# STAT3 activator: IL-6 driven STAT3 reporter potentiators, primary screen, U3A cells, luciferase, luminescence, MLSCN library | IL-6 STAT3-luciferase reporter; 100% = signal with IL-6 EC80 alone | activation (% of control), % at 5.6 µM | 0.91% of 190,000 active | AID 871, 2007;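 active = activation above the screen-wide mean of compound activation plus 3 SD, cut at about 130% in these data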
#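 System – human U3A cells carrying STAT3-luciferase construct · Probe or stimulus – Interleukin-6, 33 ng/mL · Schedule – compound 1 h, then IL-6 6 h at 37 °C · Signal – luminescence from STAT3-driven luciferase reporter · Evaluation – percent of IL-6-only median luminescence · Benchmarks – IL-6-only high control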
# A number is an active result; – = inactive.
SMILES,STAT3 blocker,STAT1 blocker,STAT1 act,STAT3 activator
Clc1ccc(OCc2cn3cccnc3n2)c2ncccc12,–,–,–,–
O=C(Nc1nnc(-c2ccccc2Cl)o1)c1ccco1,–,–,–,–
Cc1ccc(CSc2nnc(SCC(=O)N/N=C/c3c[nH]c4ccccc34)s2)cc1,–,–,131,–
COc1ccc(CN2CCC(CO)(Cc3cccc(C(F)(F)F)c3)CC2)cc1Cn1cccn1,–,–,–,–
CCOC(=O)c1cc(-c2ccc(OC)cc2OC)nn1-c1ccc(C(=O)O)cc1,–,–,–,–
COC(=O)c1sccc1NC(=O)c1cccc(OC)c1,–,–,–,135
CC1=C/C(=N\NC(=S)Nc2cccnc2)CC(C)(C)C1,–,–,133.9,–
CCn1c(-c2ccc(N)cc2)nc2ccccc21,–,–,–,–
COC(=O)c1ccsc1NC(=O)c1ccccc1,–,–,–,–
CCN(CC)c1ccc(CNCc2cccs2)cc1,–,–,–,–
Cc1ccc(NC(=O)NNC(=O)c2ccccc2)cc1,–,–,–,–
COc1ccc(C(=O)/C=C/Nc2ccc(NC(C)=O)cc2)cc1OC,–,–,–,–
Clc1ccc(-c2csc(N/N=C\c3cccnc3)n2)cc1,–,–,–,–
CSc1cccc(NC(=O)/C=C/c2ccc(Cl)cc2)c1,–,–,–,–
Cc1cc(Cl)ccc1OCc1cn2cccnc2n1,–,–,133,–
Cc1ccc(-n2ncc3c(SCc4ccccn4)ncnc32)c(C)c1,–,–,136.7,–
Cc1cccc(-c2nc(CS(=O)CC(=O)NC3CCCC3)c(C)o2)c1 (centres undefined),–,–,–,–
N#CC1=C(Nc2ccc(Br)cc2)CCC1,–,–,–,–
O=c1oc2ccccc2n1CSc1nc2ccccc2s1,–,–,136.9,–
Cc1cccc(/C(N)=N/OC(=O)COc2ccccc2Cl)c1,–,–,135,–
Cc1ccccc1C(=O)O/N=C(\N)c1cccc([N+](=O)[O-])c1,–,–,139.1,–
CC(=O)Nc1ccc(NC(=O)/C=C/c2ccccc2)cc1,–,–,–,–
CCN1CCN(CCCN(Cc2cccs2)C(=S)Nc2ccccc2C)CC1,–,–,–,–
COCCNC(=O)c1noc2c1CCc1cc(OC)ccc1-2,–,–,–,–
C/C(N)=C(/C#N)C(=O)CSc1nnc(Nc2ccccc2C)s1,–,–,–,–
SMILES,STAT3 blocker,STAT1 blocker,STAT1 act,STAT3 activator
Cc1cc(C)n(C(=O)COc2ccc([N+](=O)[O-])cc2)n1,–,–,–,–
FC(F)(F)c1cnc(-c2cnc3c(-c4ccc(Cl)cc4)cnn3c2)c(Cl)c1,–,–,–,–
CCOC(=O)Cn1cnc(-c2ccc([N+](=O)[O-])cc2)c1,–,–,136,–
O=[N+]([O-])c1ccc(N/N=C/c2ccccc2)c(F)c1,–,–,145,–
CCOc1ccc(-c2cn3ccccc3n2)cc1,89.0,53.4,–,–
Cc1ccccc1C(=NCCCN(C)C)c1ccccc1C,–,–,–,–
CC(C)(C)SCCNC(=O)c1ccccc1,–,–,138.7,–
O=C(Nc1ccc(-c2nc3ccccc3[nH]2)cc1)c1ccco1,–,–,141,–
O=C(Nc1ccccc1)Nc1ccc2ncoc2c1,–,–,132,–
COC(=O)c1sccc1NC(=O)c1ccccc1,–,–,–,–
O=C(NC1CCCCC1)C(c1ccc2ncccc2c1)N(Cc1ccc2c(c1)OCO2)C(=O)c1cccs1 (centres undefined),–,36,–,–
CCCOc1ccc(NC(=O)C2CC(=O)N(C)C(=Nc3cccc(OC)c3)S2)cc1 (centres undefined),–,–,–,–
Clc1ccc2c(NCc3ccco3)ncnc2c1,–,–,–,–
O=C(O)C1C(=O)NCC1c1ccccc1 (centres undefined),–,–,–,–
CCCSc1nsc(NC(=O)CC)n1,–,–,130,–
CCN(CC)c1ccc(NC(=O)c2ccccc2OCC(=O)OC)cc1,–,–,–,–
CCCCN1C(=O)C(=O)N(c2ccccc2)C1=S,–,–,135.3,–
CCOC(=O)c1ccc(N/C=C/C(=O)C(C)(C)C)cc1,–,–,136,–
COC(=O)c1ccc(C(=O)OC)c(NC(=O)CN(c2ccc3c(c2)OCO3)S(C)(=O)=O)c1,–,–,–,–
CC(=O)Nc1ccccc1OCC(=O)NCC(F)(F)F,–,–,–,–
Cc1csc(NC(=O)c2cccn2C)n1,–,–,131.1,–
Cc1cc(C)nc(Nc2n[nH]c(-c3ccc(N)cc3)n2)n1,–,–,156,–
CC(=O)c1ccc(OC(C)C)c(Cc2c(O)nc(N)[nH]c2=O)c1,–,–,–,–
COc1ccc(-c2cn3cc(C)ccc3n2)cc1OC,–,–,133.5,–
COc1ccc(N(CCCN2C(=O)c3cccc4cccc(c34)C2=O)C(=O)c2ccncc2)cc1,–,–,130,–
SMILES,STAT3 blocker,STAT1 blocker,STAT1 act,STAT3 activator
COc1ccc(-c2cn3cc(C)ccc3n2)cc1F,87.2,63.2,–,–
CC(=O)Nc1c(C(=O)O)[nH]c2ccccc12,–,–,–,–
COc1cc(NC(=O)COc2ccccc2[N+](=O)[O-])ccc1NC(=O)c1cccs1,–,–,141.2,–
O=C(NCc1ccc(Cl)cc1)c1ccc(OCC2CCCO2)cc1 (centres undefined),–,–,–,–
C/C(N)=C(/C#N)C(=O)CSc1nnc(Nc2ccccc2)s1,–,–,147.8,–
CN(c1ccccc1)S(=O)(=O)c1ccc(NC(=O)c2ccco2)cc1,–,–,132,–
CSc1ccc(/C=C/C(=O)Nc2ccccc2)cc1,79,53,–,–
CCCCC(=O)Nc1nc2ccc(C(=O)OC)cc2s1,–,–,129.0,–
COC(=O)c1ccc(/C=N/Nc2nc3ccccc3[nH]2)cc1,–,–,138.1,–
CC1=C(C(=O)Nc2ccccc2)C(c2coc3ccccc3c2=O)C2=C(CCCC2=O)N1 (centres undefined),–,–,–,–
CCc1ccc(-c2csc(NC(=O)COC(=O)CCc3nc4ccccc4s3)n2)cc1,–,–,131,–
CN(C)c1ccc(N/C=C/C(=O)C(C)(C)C)cc1,–,–,–,–
Cc1cccc(Nc2nc(NCCCN3CCOCC3)nc(N)c2[N+](=O)[O-])c1,–,–,–,–
O=C(CN(Cc1cccs1)C(=O)CCC(=O)Nc1ccccn1)NCc1ccccc1,–,–,–,–
COCCCNC(=O)CC1C(=O)N(Cc2ccccc2)C(C)c2nc3ccccc3n21 (centres undefined),–,–,–,–
Cc1cc(N)n2ncc(-c3ccccc3)c2n1,–,–,150.4,–
Cc1csc(NC(=O)c2cn3ccccc3n2)n1,95.5,64.7,–,–
Cc1ccc(C(=O)CCNc2ccccc2)o1,–,–,140,–
O=C(NC1CCCCC1)N1CCc2ccccc21,–,–,129,–
CCOCCCNC(=O)C(NC(=O)Cc1cccs1)c1ccccc1 (centres undefined),–,–,–,–
